For one molecule, GI50, Activity and Fold change results are on record in ChEMBL document CHEMBL1143665, “Novel acyclic enediynes inhibit Cyclin A and Cdc25C expression and induce apoptosis phenomenon to show potent antitumor proliferation” (2007).

For orientation: GI50 means the concentration giving 50% growth inhibition. High values mean less potent growth inhibition, low ones more potent growth inhibition.

For experiment [1], the system named is SF-295. Put plainly: Cytotoxicity against human SF295 cells. It is filed as functional.
Experiment [2] concerns K562. Put plainly: Cytotoxicity against human K562 cells. It is filed as functional.
Experiment [3] deals with DU-145. Put plainly: Cytotoxicity against human DU145 cells. It is filed as functional.
In experiment [4] the test system is HCT-15. Description: Cytotoxicity against human HCT15 cells. It is filed as functional.
The subject of experiment [5] is LOX IMVI. Description: Cytotoxicity against human LOX IMVI cells. It is filed as functional.
Experiment [6] relates to OVCAR-3. Description: Cytotoxicity against human OVCAR-3 cells. It is filed as functional.
Experiment [7] has as its system MDA-MB-435. Put plainly: Cytotoxicity against human MDA-MB-435 cells. It is filed as functional.
Experiment [8] deals with K562. Description: Cell cycle arrest in human K562 cells by accumulation at G0/G1 phase cell at 50 uM after 24 hrs relative to control. It is filed as functional. In outline:
(§1)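 K-562 cells (RPMI 1640, 10% fetal calf serum, 37 °C, 5% CO2) exposed 24 h, pelleted, fixed in ice-cold 70% ethanol 30 min, RNase A (1 mg/ml) 37 °C 30 min, propidium iodide stain 30 min at room temperature in the dark; DNA content of 10,000 events by flow cytometry; phase and sub-G1 percentages compared with untreated control.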

For experiment [9], the system named is K562. Put plainly: Cell cycle arrest in human K562 cells by accumulation at S phase cell at 50 uM after 24 hrs relative to control. It is filed as functional. The method in brief: as §1
Experiment [10] relates to K562. Description: Cell cycle arrest in human K562 cells by accumulation at G2/M phase cell at 50 uM after 24 hrs relative to control. It is filed as functional. The method in brief:
as §1

Experiment [11] concerns K562. Description: Induction of apoptosis in human K562 cells assessed as accumulation at subG1 phase at 50 uM after 24 hrs relative to control. It is filed as functional. In outline:
as §1

For experiment [12], the target named is T1, Caspase-3 (Homo sapiens) (UniProt P42574).
T1 sequence (whole entry): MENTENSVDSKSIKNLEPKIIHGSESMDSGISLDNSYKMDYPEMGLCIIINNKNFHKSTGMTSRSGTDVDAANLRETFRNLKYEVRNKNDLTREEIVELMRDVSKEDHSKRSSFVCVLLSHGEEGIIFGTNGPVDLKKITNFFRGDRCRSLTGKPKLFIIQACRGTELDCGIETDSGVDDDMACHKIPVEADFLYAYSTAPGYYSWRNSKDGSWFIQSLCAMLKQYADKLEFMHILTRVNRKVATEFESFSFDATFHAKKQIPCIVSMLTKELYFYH
Description: Increase in caspase 3 activation in human K562 cells at 50 uM relative to control. It is filed as cell-based. In outline: (§2)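 K-562 cells treated 24 h, washed, lysed in 50 mM Tris-HCl pH 7.4, 1 mM EDTA, 10 mM EGTA, spun 18,000g 3 min; lysate (50 µg protein) incubated with 100 µM caspase-specific colorimetric substrate at 37 °C for 1 h; cleavage read as absorbance at 405 nm, expressed as fold of control.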

Experiment [13] deals with T1, Caspase-3 (Homo sapiens). Description: Increase in caspase 3 activation in human K562 cells at 25 uM relative to control. It is filed as cell-based. In outline: as §2
Experiment [14] addresses Caspase-8 (Homo sapiens) (UniProt Q14790). Put plainly: Increase in caspase 8 activation in human K562 cells at 25 uM relative to control. It is filed as cell-based. The method in brief:
as §2

For experiment [15] the target is unchanged. Put plainly: Increase in caspase 8 activation in human K562 cells at 50 uM relative to control. It is filed as cell-based. In outline:
as §2

Experiment [16] has as its target T2, Caspase-9 (Homo sapiens) (UniProt P55211).
T2 sequence (whole entry): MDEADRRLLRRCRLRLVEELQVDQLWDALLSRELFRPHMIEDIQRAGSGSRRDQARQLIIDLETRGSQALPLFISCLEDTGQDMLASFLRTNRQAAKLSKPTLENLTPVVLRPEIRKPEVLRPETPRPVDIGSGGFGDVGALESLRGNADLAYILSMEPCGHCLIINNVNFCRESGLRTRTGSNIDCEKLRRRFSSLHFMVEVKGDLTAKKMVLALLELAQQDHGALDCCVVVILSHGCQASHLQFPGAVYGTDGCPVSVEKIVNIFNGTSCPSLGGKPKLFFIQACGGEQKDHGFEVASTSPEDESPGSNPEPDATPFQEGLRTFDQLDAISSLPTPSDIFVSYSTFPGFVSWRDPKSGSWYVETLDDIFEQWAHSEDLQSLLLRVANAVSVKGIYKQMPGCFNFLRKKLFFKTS
Put plainly: Increase in caspase 9 activation in human K562 cells at 25 uM relative to control. It is filed as cell-based. The method in brief:
as §2

Experiment [17] has as its target T2, Caspase-9 (Homo sapiens). Description: Increase in caspase 9 activation in human K562 cells at 50 uM relative to control. It is filed as cell-based. The method in brief: as §2
Experiment [18] relates to K562. Put plainly: Induction of apoptosis in human K562 cells at 50 uM in presence of Z-DEVD-FMK. It is filed as functional. The method in brief: (§3)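 K-562 cells preincubated 1 h with caspase-3 (Z-DEVD-FMK), -8 (Z-IETD-FMK) or -9 (Z-LEHD-FMK) inhibitor, then exposed 24 h; cells fixed in 70% ethanol, RNase A (500 U/ml) 37 °C 15 min, propidium iodide 50 µg/ml in PBS; sub-G1 fraction by flow cytometry.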

The test system of experiment [19] is K562. Description: Induction of apoptosis in human K562 cells at 50 uM in presence of Z-IETD-FMK. It is filed as functional. In outline:
as §3

For experiment [20], the system named is K562. Put plainly: Induction of apoptosis in human K562 cells at 50 uM in presence of Z-LEHD-FMK. It is filed as functional. The method in brief: as §3

Sequence of Caspase-8 (Homo sapiens) (Q14790 217-374 limits assumed): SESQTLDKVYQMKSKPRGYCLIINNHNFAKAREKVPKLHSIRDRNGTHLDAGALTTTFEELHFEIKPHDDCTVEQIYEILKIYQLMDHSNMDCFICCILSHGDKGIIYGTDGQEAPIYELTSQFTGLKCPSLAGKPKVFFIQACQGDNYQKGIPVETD
Sequence of Caspase-8 (Homo sapiens) (Q14790 385-479 limits assumed): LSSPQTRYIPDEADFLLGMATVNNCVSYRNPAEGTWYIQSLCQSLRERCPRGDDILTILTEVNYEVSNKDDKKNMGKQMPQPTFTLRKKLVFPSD

As for `OCCCCC#Cc1ccccc1C#Cc1ccc(O)cc1`, the GI50 worked out at 16.2 µM in experiment [1]; 20.4 µM in [2]; 16.8 µM in experiment [3]; 14.1 µM in experiment [4]; 13.6 µM in experiment [5]; 14.8 µM in experiment [6]. The same molecule had a GI50 in [7] of 16.1 µM. Besides, the Activity was determined as 25.6% in experiment [8]; 39.5% in [9]; 34.9% in experiment [10]; 23.56% in experiment [11]; 17% in experiment [18]; 19% in experiment [19]. In experiment [20], the Activity is listed as 42%. Moreover, the Fold change came out at 2.6 in [12]; 1.4 in [13]; 1.2 in experiment [14]; 1.8 in experiment [15]; 1.5 in [16]; 1.7 in experiment [17].
